Source: PubChem BioAssay
The source made the active and inactive calls. Cut-off read from the data, not from the text of the source, unless noted: active = inhibition above about 30%; inactive = the rest.

Legend:
[1] = reducers of endogenous Her2 protein level, primary screen, SKBR3 breast tumor cells, AlphaScreen, ATP viability (AID 461;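 active = Her2 level under about 52% in both replicate screens, with viability over 70% of control, limit read from the data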;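 for Her2 level: lower value means less Her2 protein in the cells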;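 for viability: percent of carrier control wells set as 100% viability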); conditions: 18-24 h, measured here: SKBR3 viability, ATP luminescence, at 10 µM
[2] = target: Receptor tyrosine-protein kinase erbB-2 (Homo sapiens) (UniProt P04626); assay: as above; conditions: 18-24 h, at 10 µM, stronger effect = lower value
Chain of Receptor tyrosine-protein kinase erbB-2 (Homo sapiens) (P04626 whole entry, looked up): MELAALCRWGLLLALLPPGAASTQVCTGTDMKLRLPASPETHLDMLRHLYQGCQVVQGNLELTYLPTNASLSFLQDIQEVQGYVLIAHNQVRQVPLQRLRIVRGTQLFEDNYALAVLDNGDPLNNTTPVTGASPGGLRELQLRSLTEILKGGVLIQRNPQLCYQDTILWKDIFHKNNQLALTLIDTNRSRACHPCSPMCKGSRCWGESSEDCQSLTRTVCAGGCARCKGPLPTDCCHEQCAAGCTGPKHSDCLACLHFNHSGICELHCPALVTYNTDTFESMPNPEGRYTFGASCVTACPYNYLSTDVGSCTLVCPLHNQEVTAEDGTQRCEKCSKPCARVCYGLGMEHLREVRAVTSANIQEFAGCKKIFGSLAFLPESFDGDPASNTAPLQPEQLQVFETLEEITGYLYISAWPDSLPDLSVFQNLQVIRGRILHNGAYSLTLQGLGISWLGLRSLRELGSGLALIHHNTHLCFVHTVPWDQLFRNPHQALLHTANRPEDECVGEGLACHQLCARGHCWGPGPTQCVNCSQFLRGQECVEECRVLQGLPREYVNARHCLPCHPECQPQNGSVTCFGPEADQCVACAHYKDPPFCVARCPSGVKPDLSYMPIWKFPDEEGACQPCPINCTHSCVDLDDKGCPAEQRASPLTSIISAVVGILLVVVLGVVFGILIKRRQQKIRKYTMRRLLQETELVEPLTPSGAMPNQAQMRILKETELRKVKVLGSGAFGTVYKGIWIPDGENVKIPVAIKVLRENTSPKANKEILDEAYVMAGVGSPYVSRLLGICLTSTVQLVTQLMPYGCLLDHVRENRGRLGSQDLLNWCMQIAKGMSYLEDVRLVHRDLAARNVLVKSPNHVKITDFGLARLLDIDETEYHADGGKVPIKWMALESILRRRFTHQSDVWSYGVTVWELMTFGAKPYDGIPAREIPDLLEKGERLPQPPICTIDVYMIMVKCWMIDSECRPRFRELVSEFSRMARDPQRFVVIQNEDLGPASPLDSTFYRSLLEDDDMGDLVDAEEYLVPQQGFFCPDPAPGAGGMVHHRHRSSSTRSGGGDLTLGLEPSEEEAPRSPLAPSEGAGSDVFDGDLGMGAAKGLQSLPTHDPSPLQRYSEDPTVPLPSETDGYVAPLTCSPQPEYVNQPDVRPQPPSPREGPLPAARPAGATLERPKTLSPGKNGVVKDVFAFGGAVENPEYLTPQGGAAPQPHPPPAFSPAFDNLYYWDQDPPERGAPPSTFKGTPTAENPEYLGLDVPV

[3] = SK-BR-3 cell growth inhibitors, pilot screen, 24 h, human (AID 572;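 active = viability at or below 10% of carrier control in both of two separate runs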;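 note: compound exposure lasted between 18 and 24 h rather than exactly 24 h; 100% = carrier-treated control wells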); conditions: SK-BR-3 viability, CellTiter-Glo luminescence, at 10 µM, stronger effect = lower value
[4] = HUVEC growth inhibition – cell-based, human, primary screen (AID 575;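 active = viability at or below 30% in both replicate assays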;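 note: 100% = median of untreated cell wells with 0.1% DMSO on each plate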); conditions: HUVEC proliferation, CellTiter-Glo luminescence, 72 h; at 10 µM; stronger effect = lower value
How it was run: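 Test system – primary HUVEC, no more than 12 passages · Dosing – one dose, 10 µM final, 0.1% DMSO · Times – 72 h treatment at 37 °C · Measured by – ATP-based CellTiter-Glo luminescent read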

[5] = growth inhibitors of H69AR lung tumor, primary screen, human, duplicate replicates (AID 580;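 active = viability at or under a set limit in both replicates, limit being median viability minus 3 SD, cut at about 48% in these data, passing the limit was not always enough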;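 note: 100% = mean luminescence of untreated wells and 0% = no signal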); conditions: H69AR lung tumor cells viability, ATP luminescence, 72 h; at 10 µM; stronger effect = lower value
[6] = reversal of MRP1-mediated doxorubicin resistance, pilot screen, H69AR cells, doxorubicin co-treatment (AID 601;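 active = viability loss from added drug above about 55%, and viability with drug at most 40%, in both replicates, limit read from the data, passing the limit was not always enough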); conditions: CellTiter-Glo, 72 h, at 10 µM; for differential viability (reversal): stronger effect = higher value
[7] = 384-well plate pilot, post-Golgi transport modulator project, inhibition of yeast transport mutant growth (AID 636; in the data active = inhibition above about 31%); conditions: absorbance 615 nm, about 18 h, stronger effect = higher value
[8] = growth suppression of yeast trafficking mutant, preliminary HTS, modulators of trafficking downstream of Golgi apparatus project, 1536-format plate, OD 615 nm (AID 637); conditions: yeast transport mutant growth, absorbance 615 nm, 18 h; stronger effect = higher value
[9] = H69AR cells + 2 uM doxorubicin, measured here: viability with 2 uM doxorubicin, stronger effect = lower value
[10] = H69AR cells, compound alone cytotoxicity

| SMILES | viability [1] [%] | Her2 level [2] | viability [3] | viability [4] | viability [5] | differential viability (reversal) ([6]; H69AR cells + 2 uM doxorubicin) | viability [6, 9] [%] | viability [6, 10] [%] | inhibition [7] | inhibition [8] |
| --- | --- | --- | --- | --- | --- | --- | --- | --- | --- | --- |
| Cc1cc(OCC(=O)Nc2ccc3oc(-c4ccncc4)nc3c2)ccc1Cl | 92.5 | 121% (inactive) | 92.5% (inactive) | 68% (inactive) | 60.1% (inactive) | 1.31% (inactive) | 58.7 | 60.1 | 3.95% (inactive) | 8.85% (inactive) |
| Cc1ccccc1CNS(=O)(=O)c1ccc2c(c1)OCCO2 | 95.5 | 104% (inactive) | 95.5% (inactive) | 83.6% (inactive) | 109% (inactive) | 17.3% (inactive) | 92 | 109 | -5.47% (inactive) | -6.77% (inactive) |
| CN(C)c1nc(Nc2ccc(Cl)cc2)nc(OCC#N)n1 | 105 | 80.5% (inactive) | 105% (inactive) | 63.2% (inactive) | 81.8% (inactive) | -14.6% (inactive) | 96.3 | 81.8 | -0.26% (inactive) | 11% (inactive) |
| CCc1cccc(NS(=O)(=O)c2c(C)n[nH]c2C)c1 | 92 | 96% (inactive) | 92% (inactive) | 110% (inactive) | 107% (inactive) | 13.2% (inactive) | 93.5 | 107 | -6.05% (inactive) | -5.08% (inactive) |
| COc1cc(S(=O)(=O)n2nnc3ccccc32)c(OC)cc1Cl | 96 | 81.5% (inactive) | 96% (inactive) | 77% (inactive) | 84.9% (inactive) | -3.02% (inactive) | 87.9 | 84.9 | -2.8% (inactive) | 41.8% (active) |
| COc1ccc(-c2ccc(Nc3ccc(S(=O)(=O)N4CCCC4)cc3)nn2)cc1OC | 77.5 | 70.5% (inactive) | 77.5% (inactive) | 61.6% (inactive) | 53.6% (inactive) | -2.87% (inactive) | 56.5 | 53.6 | -6.8% (inactive) | -1.97% (inactive) |
| CCN1CCN(c2ncc(C(=O)N3CCN(c4ccccc4OC)CC3)c3ccccc23)CC1 | 81 | 87.5% (inactive) | 81% (inactive) | 98.8% (inactive) | 101% (inactive) | 14.7% (inactive) | 86.7 | 101 | -5.68% (inactive) | -1.8% (inactive) |
| N#Cc1c(N)c(C(=O)c2ccccc2)n2c1CCCC2 | 103 | 71% (inactive) | 103% (inactive) | 97.7% (inactive) | 93.1% (inactive) | -6.13% (inactive) | 99.2 | 93.1 | -8.92% (inactive) | -0.66% (inactive) |
| Cc1ccc(C)c(N2CCN(C(=O)CCCn3c(=S)[nH]c4cc5c(cc4c3=O)OCO5)CC2)c1 | 73.5 | 88.5% (inactive) | 73.5% (inactive) | 62.5% (inactive) | 94% (inactive) | 4.74% (inactive) | 89.2 | 94 | -3.38% (inactive) | -0.33% (inactive) |
| CC1=C(C(=O)NCc2ccco2)C2(CCC(C)CC2)OC1=O (stereo not given) | 89.5 | 100% (inactive) | 89.5% (inactive) | 94% (inactive) | 84% (inactive) | -0.86% (inactive) | 84.8 | 84 | -4% (inactive) | -5.74% (inactive) |
| CCOC(=O)c1[nH]nc(-c2c(O)cc(C)cc2O)c1-c1csc(C)n1 | 94 | 106% (inactive) | 94% (inactive) | 106% (inactive) | 96.5% (inactive) | 6.7% (inactive) | 89.8 | 96.5 | -6.71% (inactive) | -2.91% (inactive) |
| CSc1nc(NC(C)(C)C)nc(Oc2ccc(=O)[nH]n2)n1 | 101 | 93.5% (inactive) | 101% (inactive) | 107% (inactive) | 92.1% (inactive) | 0.405% (inactive) | 91.7 | 92.1 | -3.82% (inactive) | 2.46% (inactive) |
| COc1ccccc1N1CCN(C(=O)CSc2nc(-c3ccccc3)cc(=O)[nH]2)CC1 | 87.5 | 124% (inactive) | 87.5% (inactive) | 80.8% (inactive) | 88.1% (inactive) | -1.75% (inactive) | 89.8 | 88.1 | -3.16% (inactive) | -6.83% (inactive) |
| CN(C)C(CN1C(=O)C2CC=CCC2C1=O)c1cn(C)c2ccccc12 (stereo not given) | 104 | 85.5% (inactive) | 104% (inactive) | 89.9% (inactive) | 95.4% (inactive) | 6.72% (inactive) | 88.7 | 95.4 | -6.71% (inactive) | -1.59% (inactive) |
| Cc1cccc(-c2nnc(SCC#N)n2-c2cccc(Cl)c2)c1 | 90.5 | 83.5% (inactive) | 90.5% (inactive) | 104% (inactive) | 84.6% (inactive) | -3.93% (inactive) | 88.6 | 84.6 | -6% (inactive) | 0% (inactive) |
| CCOc1cc(C(=O)NCc2ccncc2)cc(OCC)c1OCC | 117 | 92% (inactive) | 117% (inactive) | 94.4% (inactive) | 90.7% (inactive) | 2.97% (inactive) | 87.7 | 90.7 | -6.27% (inactive) | -4.76% (inactive) |

| SMILES | viability [1] [%] | Her2 level [2] | viability [3] | viability [4] | viability [5] | differential viability (reversal) ([6]; H69AR cells + 2 uM doxorubicin) | viability [6, 9] [%] | viability [6, 10] [%] | inhibition [7] | inhibition [8] |
| --- | --- | --- | --- | --- | --- | --- | --- | --- | --- | --- |
| Cc1nc(NCCNC(=O)c2ccco2)c2c(C)c(C)sc2n1 | 87.5 | 81% (inactive) | 87.5% (inactive) | 97.9% (inactive) | 86.5% (inactive) | 2.2% (inactive) | 84.3 | 86.5 | -4.08% (inactive) | 0.91% (inactive) |
| CCC(=O)N(CCCN(C)C)c1nc(-c2cc(OC)ccc2OC)cs1 | 93.5 | 87.5% (inactive) | 93.5% (inactive) | 78.2% (inactive) | 84.6% (inactive) | 11.2% (inactive) | 73.3 | 84.6 | -5.2% (inactive) | 5.08% (inactive) |
| O=C(NCC1CCCO1)C1CCN(c2ccc(S(=O)(=O)N3CCCC3)cc2)CC1 (stereo not given) | 115 | 112% (inactive) | 115% (inactive) | 99.2% (inactive) | 80% (inactive) | -6.02% (inactive) | 86 | 80 | -5.45% (inactive) | -1.5% (inactive) |
| CCc1nc2scc(-c3ccccc3)c2c(=O)n1N | 136 | 119% (inactive) | 136% (inactive) | 84% (inactive) | 88.4% (inactive) | -8.11% (inactive) | 96.5 | 88.4 | -1.33% (inactive) | -3.97% (inactive) |
| CCCN(Cc1cc2cc(C)ccc2[nH]c1=O)C(=O)c1cccc(OC)c1 | 114 | 91% (inactive) | 114% (inactive) | 70.6% (inactive) | 81.2% (inactive) | -0.89% (inactive) | 82.1 | 81.2 | -7.07% (inactive) | -0.65% (inactive) |
| CCOC(=O)c1cnn(-c2cc(C)nc3c(-c4ccccc4)c(C)nn23)c1N | 120 | 89% (inactive) | 120% (inactive) | 84.2% (inactive) | 89.4% (inactive) | 15.7% (inactive) | 73.7 | 89.4 | -3.77% (inactive) | -5.56% (inactive) |
| N=c1c(C(=O)NCc2ccc(F)cc2)cc2c(=O)n3ccccc3nc2n1CCCN1CCOCC1 | 95 | 74.5% (inactive) | 95% (inactive) | 82.8% (inactive) | 76.6% (inactive) | -8.96% (inactive) | 85.6 | 76.6 | 0.78% (inactive) | 10.8% (inactive) |
| Cc1noc(C)c1CSc1nnc(-c2ccncc2)n1-c1cccc(Cl)c1C | 81.5 | 93.5% (inactive) | 81.5% (inactive) | 81% (inactive) | 88.4% (inactive) | 2.37% (inactive) | 86 | 88.4 | -3.42% (inactive) | -8.25% (inactive) |
| Cc1ccc(NC(=O)CS(=O)CC(=O)NCC2CCCO2)cc1 (stereo not given) | 96.5 | 120% (inactive) | 96.5% (inactive) | 103% (inactive) | 96.8% (inactive) | 7.8% (inactive) | 89 | 96.8 | -1.62% (inactive) | 25% (inactive) |
| CC1(C)CC(=O)C2=C(C1)OC(N)=C(C#N)C2C1CC=CCC1 (stereo not given) | 108 | 93% (inactive) | 108% (inactive) | 91.4% (inactive) | 81.6% (inactive) | 12.5% (inactive) | 69.1 | 81.6 | -7.53% (inactive) | -2.22% (inactive) |
| CCc1[nH]nc2c1C(c1ccncc1)C(C#N)=C(N)O2 (stereo not given) | 108 | 112% (inactive) | 108% (inactive) | 106% (inactive) | 95.9% (inactive) | -3.88% (inactive) | 99.8 | 95.9 | -4.46% (inactive) | -4.92% (inactive) |
| Cc1cc(C)nc(SCC(=O)Nc2ccc(S(=O)(=O)Nc3nccs3)cc2)n1 | 110 | 107% (inactive) | 110% (inactive) | 97.4% (inactive) | 95.7% (inactive) | 4.67% (inactive) | 91 | 95.7 | -1.76% (inactive) | 5.9% (inactive) |
| Cn1cc(CN2CCc3ccccc3C2)c2ccccc21 | 80.5 | 82% (inactive) | 80.5% (inactive) | 90.4% (inactive) | 75.6% (inactive) | -8.43% (inactive) | 84.1 | 75.6 | -5.58% (inactive) | 3.93% (inactive) |
| CCn1ncc(C2=NOC(C(=O)NCc3ccccc3)C2)c1C (stereo not given) | 91 | 82.5% (inactive) | 91% (inactive) | 43.2% (inactive) | 27.5% (active) | -33% (inactive) | 60.4 | 27.5 | -6.18% (inactive) | -1.9% (inactive) |
| COCCn1c(SCC(=O)N(C(C)C)C(C)C)nnc1-c1cc2ccccc2cc1O | 96 | 91.5% (inactive) | 96% (inactive) | 106% (inactive) | 88.3% (inactive) | 0.38% (inactive) | 88 | 88.3 | -1.3% (inactive) | -5.5% (inactive) |
| C=CCOc1ccc(/C=N/n2cncn2)cc1OC | 85 | 112% (inactive) | 85% (inactive) | 103% (inactive) | 94.6% (inactive) | 8.46% (inactive) | 86.2 | 94.6 | 9.86% (inactive) | 16.8% (inactive) |
